Screening data from PubChem.
S100A4 inh HTS – inhibitors of S100A4-myosin IIA peptide binding, primary screen, biochemical, fluorescence polarization, TAMRA-MyoIIA peptide; Protein S100-A4 (Homo sapiens), P26447; inhibition, % at 10.7 µM; 0.14% of 360,000 active;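 active means mean inhibition of at least 70% across replicates, with every replicate also reaching that level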
Target sequence (P26447 whole entry, looked up): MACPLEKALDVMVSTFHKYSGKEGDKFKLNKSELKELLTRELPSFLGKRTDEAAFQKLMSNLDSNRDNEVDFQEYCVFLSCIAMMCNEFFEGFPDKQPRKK
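Assay system: human S100A4 monomer with TAMRA-labelled myosin IIA peptide / Buffer or medium: Calcium-containing HEPES buffer, pH 7.2 / Reagent: TAMRA-labelled myosin IIA heavy-chain peptide probe, 5 nM / Compound: one dose per compound / Timing: polarization read 5 min after assay mix addition, stable 5–60 min / Benchmarks: neutral control DMSO, positive control TFP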
Env fusion inh – inhibitors of HIV-1 Env-driven cell-cell fusion, primary screen, HeLa-JRFL effector, CEM21 target cells, luciferase. inhibition, % at 12.3 µM. 1.1% of 360,000 active;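 active means mean replicate inhibition score of at least 50 and every replicate individually at or above 50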;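 further: 0% = plate neutral controls and 100% = maraviroc near 300 nM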
rRNA inh HTS – reduced GFP signal of wild-type E. coli, primary screen, bacterial rRNA inhibitor project, GFP/RFP fluorescence, OD600, single point; E. coli WT GFP vs humanized-ribosome RFP mutants, 24 h; active compounds read low; DMSO median 0, no signal -100; GFP signal change (wild-type ribosome), % (no concentration beside the values); 1.6% of 350,000 active; AID 720706, 2013;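 active means significant combined selectivity score with lowered wild-type GFP, culture density cut under 30%, mutant RFP and density less affected; inactive means any of these conditions unmet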
FN deposit inh – inhibitors of fibronectin matrix deposition, primary screen, AH1F cells, Alexa488-fibronectin fluorescence, plate reader. 0.086% of 350,000 active. inhibition, % at 12.6 µM. AH1F fibroblasts, overnight. AID 743247, 2014;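 active means mean inhibition across replicates of 30% or more, regardless of how many single replicates reach that level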;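 further: positive control wells lacked labelled fibronectin entirely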
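test system = AH1F fibroblasts assembling fluorescent fibronectin matrix | quantity = 10000 AH1F cells per well | buffer or medium = DMEM plus 2% serum, read in PBS | doses = single dose, pinned | incubation = 1 h cell attachment, overnight exposure to compound and label | detection = fluorescence at 485 nm excitation, 525 nm emission | read-out basis = inhibition from reduced deposited-fibronectin fluorescence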
miR-122 sensor – miR-122 Renilla sensor signal increase in Huh7, primary screen, miR-122 inhibitor project, cell-based, single point, plate reader; Huh7 miR-122 Renilla luciferase sensor, 48 h; neutral wells = 0, positive control = 100; activation (reporter increase), % at 12.5 µM; 0.3% of 340,000 active; AID 602342, 2012;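 active means mean replicate activation score at least 90 and every replicate individually at or above 90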;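 further: higher luciferase means less miR-122 activity so hits act as miR-122 inhibitors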
Vif imaging – HIV Vif self-association inhibitors, primary screen, imaging, HEK293T, single point; HEK293T cells, Vif self-association by quenched fluorescence, 24 h; inhibition, % at 7.49 µM; 0.35% of 340,000 active; AID 602346, 2012; in the data active means inhibition above about 50%, passing the limit was not always enough
Active calls of the source: *; nt = no result given; [ ] = dose if it differs, or a comment. This is a sample that favours compounds with a hit; in the whole collection about 2.6% have one here.

SMILES | S100A4 inh HTS | Env fusion inh | rRNA inh HTS | FN deposit inh | miR-122 sensor | Vif imaging
O=C(c1cccc(Cl)c1)N1CCC(=O)N([C@H](COCc2ccccc2)Cc2ccccc2)CC1 | -4.6 | 4.6 | -30.7 | 8.8 | nt | nt
COc1ccc(C(=O)NCC(c2ccco2)N2CCc3ccccc32)c(OC)c1 (stereo not given) | -1.2 | 8.9 | -23.9* | 1.4 | nt | -10.0
O=C(C[C@H]1C=C[C@@H](NC(=O)c2ccc3c(c2)OCO3)[C@@H](CO)O1)NCc1ccc(Cl)cc1 | -4.4 | nt | -1.5 | nt | nt | nt
O=C(C[C@H]1CC[C@H](NC(=O)c2ccncc2)[C@H](CO)O1)NCCc1ccncc1 | 1.2 | 10.9[16.7 µM] | 5.7 | -9.9 | nt | nt
O=C(Cc1cccc(NC(=O)C2CCN(C(=O)C3CCCC3)CC2)c1)Nc1cccc(C(=O)N2CCCCC2)c1 | -2.8 | -17.2 | -7.1 | 10.7 | -4.1 | -0.7
CC1=C(C(=O)OCc2ccc3c(c2)OCO3)C(c2ccccc2)NC(=O)N1 (stereo not given) | nt | 107.1* | nt | -1.1 | 36.5 | -5.7
O=S(=O)(Nc1cccc(S(=O)(=O)N2CCCC2)c1)c1ccc(Br)cc1 | -6.1 | -44.9 | nt | -10.1 | 44.4 | nt
Cc1nnc2sc(COc3ccccc3)nn2c1=O | -4.4 | 2.4 | 8.7 | 1.0 | -4.6 | -10.2
Cc1cc(NC(=O)CS(=O)(=O)c2cn(Cc3cccc(C(F)(F)F)c3)c3ccccc23)no1 | -3.8 | 77.5* | -1.5 | -5.8 | 1.8 | nt
Cc1ccc(C)c(OCC(=O)Nc2ccc3c(c2)OCO3)c1 | -28.3 | nt | -1.1 | nt | nt | -5.8
Nc1ncnc(N)c1N=Nc1ccccc1 | -2.6 | 9.2 | 8.9 | 11.8 | -3.9 | -2.6
COc1ccc(NS(=O)(=O)c2cccc(Cl)c2Cl)cc1S(=O)(=O)N1CCCCC1 | -5.1 | 9.3 | -35.3* | -4.3 | nt | -2.2
CCCn1c(=O)c2ccccc2n2c(SCCOc3ccc(OC)cc3)nnc12 | -5.9 | nt | -18.4* | nt | -1.5 | 19.4
COc1ccc2c3c([nH]c2c1)[C@H](CO)N(C(=O)Nc1cccc(F)c1)CC31CCN(S(=O)(=O)c2cccc(C)c2)CC1 | -2.4 | nt | -5.8 | -7.1 | nt | nt
CC(=O)Nc1ccc2c(c1)C(=O)N(C)C[C@H](C)[C@@H](CN(C)S(C)(=O)=O)O2 | nt | nt | 1.9 | 2.9 | nt | nt
CNC(=S)N/N=C/c1c(C)nn(-c2ccccc2)c1Cl | nt | -238.8 | nt | nt | 4.7 | -8.3
Cc1nn(Cc2ccccc2)c(C)c1/C=N/NC(=O)CNc1cccc(C(F)(F)F)c1 | 0.8 | 15.4 | -9.7 | -4.2 | nt | 3.3
CC(C)NC(=O)N(C)C[C@@H]1Oc2cc(-c3ccncc3)ccc2S(=O)(=O)N([C@H](C)CO)C[C@H]1C | 160.1* | -19.2[16.7 µM] | 3.0 | 3.4 | 11.6[16.7 µM] | nt
O=C(C[C@@H]1C=C[C@H](NS(=O)(=O)c2ccccc2)[C@@H](CO)O1)N1CCN(c2ccccc2)CC1 | 11.2 | nt | -1.4 | nt | nt | nt
Cc1ccc(C(=O)NC(CCc2ccccc2)C(=O)O)cc1 (stereo not given) | -4.6 | 10.5 | 3.5 | -3.9 | 1.1 | 118.0*
Cc1ccc(-c2nc3cc(C)c(Br)c(C)n3c2CC2CCCCC2)cc1 | -3.8 | 2.6 | 19.0 | -1.2 | nt | nt
Cc1noc(C)c1S(=O)(=O)N(C)C[C@H]1OCCCC[C@H](C)Oc2ccc(NS(=O)(=O)c3ccccc3)cc2C(=O)N([C@H](C)CO)C[C@H]1C | 0.8 | nt | 0.6 | -0.8 | nt | nt
CCCNC(=O)C[C@@H]1C[C@H]2c3cc(NC(=O)Cc4ccncc4)ccc3O[C@H]2[C@H](CO)O1 | nt | 97.9*[16.7 µM] | -0.4 | -9.6 | -0.6[16.7 µM] | nt
Cc1ccc(S(=O)(=O)Nc2cc(C)c(O)c(S(=O)(=O)c3ccc(C)cc3)c2)cc1 | 1.1 | -17.7 | -25.6 | 0.9 | 139.6* | -12.0
C[C@@H]1CN([C@@H](C)CO)C(=O)c2cc(NS(=O)(=O)c3cccs3)ccc2O[C@@H](C)CCCCO[C@H]1CN(C)Cc1ccccc1 | 1.0 | nt | -1.2 | -8.4 | nt | nt
NNc1nc2c(-c3ccc(Cl)cc3)nnn2c2ccccc12 | 0.7 | -73.0 | -21.8 | 14.6 | 29.0 | -5.3
